Data: the EternaBench riboswitch data

Test system: MS2 coat protein
Assay: apparent Kd, MS2 coat protein; higher = weaker binding; RNA-MaP array
Summary of the method: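 In Tris-HCl pH 7.5 buffer with KCl, MgCl2, BSA, DTT, tRNA and Tween20, with or without input ligand, fluorescently labeled MS2 coat protein at 1.5 nM to 3 μM was incubated at room temperature with designed RNAs. The RNAs had been transcribed on an Illumina sequencing chip from sequenced DNA templates, and incubation ran 0.8–1.5 h at the lowest to 10–20 min at the highest concentrations. Apparent Kd is the median of binding-curve fits for individual clusters. Designs measured on fewer than 10 clusters were excluded.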

[1] = designed as: OFF switch for flavin mononucleotide, no ligand
[2] = ligand present: flavin mononucleotide, designed as: OFF switch for flavin mononucleotide
[3] = designed as: ON switch for flavin mononucleotide, no ligand
[4] = ligand present: flavin mononucleotide, designed as: ON switch for flavin mononucleotide

Sequence | apparent Kd [1] [nM] | apparent Kd [2] [nM] | apparent Kd [3] [nM] | apparent Kd [4] [nM] | further results
UUUGCUACCUAGAAGGCUGACGAGACAUGAGGAUCACCCAUGUUGGAAAUUCUUACGGCAAUGGCAGAGGAUAUAGGACGAAAA | 7.66 | 11.3 | – | – | –
AUUACAAGCACAGGAUAUAACAGUUGGUUCACAUGAGGAUCACCCAUGUAGCAUUGGGAAGUAGCUUAGAAGGGUGAGGUGGUU | – | – | 183 | 107 | –
UGAGUAAGCGAGGAUAUUGGGCGCGUACGUGGUCAAGAAGGCGCAACAUGAGGAUCACCCAUGUGCUUCUCUUG | 15.7 | 29.2 | – | – | –
CUUUAACAUGAGGAUCACCCAUGUCCGAUGAAUUUAGGAUAUCGCAUUGGUCGUAUGAGGCGAGAAGGAAAUUGUC | – | – | 28.4 | 12.8 | –
CAUGCUUGCGAGGAUAUAAGGUUCUCCCUGUUCUUAGAAGGCGCAACAUGAGGAUCACCCAUGUUCCUACCGAA | 43 | 283 | – | – | –
GUGGGACAUGAGGAUCACCCAUGUGACGAUACCAGUCAAUUGAUGGACCCUUGGCAGCGUUGGUAUUGCGGGUAGGCGAGAUAAG | – | – | – | – | apparent Kd (designed as: ON switch for theophylline, no ligand): 43.2 nM; apparent Kd (ligand present: theophylline, designed as: ON switch for theophylline): 45.4 nM
CAUGGGCUAAGACAUUAUUCGUAUUUUGAUACCAGAAAAUUGGCGUUCCCUUGGCAGCAAUAUACAUGAGGAUCACCCAUGUCCC | – | – | – | – | apparent Kd (designed as: OFF switch for theophylline, no ligand): 80.6 nM; apparent Kd (ligand present: theophylline, designed as: OFF switch for theophylline): 93.8 nM
UGUUUUAAAGAGGAUAUGACAACGGUUCCACCGUCAGAAGGCUUUACAUGAGGAUCACCCAUGUACUGGAGUGA | 17.3 | 81.9 | – | – | –
AGACUUAGACAAGGAUAUGGUGAGGCCACCUUACAUGAGGAUCACCCAUGUCUAGAGAUCCUGUGCCAGAAGGUGUAGUUGGAC | – | – | 312 | 75.7 | –
CAUUGGGUCAGUUCGACAUGAGGAUCACCCAUGUAGUUAACGAGAAGGAGUACCAGCCUAAGUGACUAGGAUAUCGAUAAGUGG | 37.3 | 38.7 | – | – | –
UCGUUGCCAUGAGGAUAUCGUGUCAAGACAGGCAAGUGACCGUACAUGAGGAUCACCCAUGUAAACGAGAAGGCAUAGUCAUGG | 17 | 13.9 | – | – | –
GGAUGGGUGGAAGGAUAUGAGCCCAGGACAUGAGGAUCACCCAUGUGUAGUUCAGUCUCUAAUUCUCAGAAGGUCCAGAUUCUA | 18.1 | 21.5 | – | – | –
AUAUCAGGGUAGAAGGCAGCAUCAACAUGAGGAUCACCCAUGUAUAGGCACGUAGCCGCACGUGCUGAGGAUAUACGUUAUAAU | – | – | 16.4 | 6.41 | –
UCGUCACAUGUUAGGAUAUUGCUAGGAUCCUAGAACAAGAAGGAACAUGAGGAUCACCCAUGUCAGUGAAUCAU | 23 | 36 | – | – | –
AUCAUGUAAGGAUAUGCCGAACCUGUUUUGUCGCGGUUAAAGCAGAAGGUACAUGAGGAUCACCCAUGUUAAAU | 56.2 | 54.4 | – | – | –
GUUGAGGGCGUGCACAUGAGGAUCACCCAUGUUCUACCUAUCGAGGAUAUAUCUGUAGGAUCAGAAUAGAAGGCGAGCAAGGUC | 21.4 | 14.8 | – | – | –
GGCGCUACGCCGGUACAUGAGGAUCACCCAUGUCCAUAUGUAAGAAGGUCUGGCGGGACGACAAAGAAGGAUAUUACAGAUUGC | – | – | 33.7 | 24.9 | –
CACGAUACUACAGGAUAUGCCGGUUACCAAUCUGCAGAAGGGUAGAUUAGUCUAACAUGAGGAUCACCCAUGUACCUCUCAUGU | 208 | 248 | – | – | –
CACGAGAACACUCAGGAUAUGACAAACAAGACAUGAGGAUCACCCAUGUGAAAUUACGGGUGCAAACAGAAGGGAGAAACUUACAC | – | – | 48.6 | 47.5 | –
GCUCCGCUAGCAGGAUAUGUAGGGGGAUUAUUGAUUGGGCGUAACAUGAGGAUCACCCAUGUUCCACAGAAGGGCUGGAGAAGA | 107 | 68.3 | – | – | –
GCAGUGCGUGAGGAUAUGUGAGUGAACACACACACAGAAGGCACAACAUGAGGAUCACCCAUGUUCCUGGUGCC | 7.62 | 7.95 | – | – | –
CGUAUUGCUCGUUAGGAUAUCCAAUCUGAAACAUGAGGAUCACCCAUGUAGCCAGCAUCACAUGAGGAGAAGGAACAAGAUAAACG | – | – | 16.6 | 8.89 | –
UAUUGUAUAGGAUAUACAUGAGGAUCACCCAUGUUCGAUGUUUGGAGCCUGCUUCAUAGUAGAAGGAUACGCCC | 16.3 | 16.7 | – | – | –
AGACAUGAGGAUCACCCAUGUUGCUGUACAGGAGUUAAAGUCUAGGAUAUUGGGUCAGAAAGCGACAAGAAGGAGACACGCCAG | – | – | 11.2 | 8.47 | –
UUCAUGUUAGGAUAUAGUGUAAGAGCGGGCGGGACUCUAUUCUAGAAGGAACAUGAGGAUCACCCAUGUUAAGG | 213 | 124 | – | – | –
GCCAUAAUCUGAGGAUAUAGAGAGAUAAGGAAGCACAUGAGGAUCACCCAUGUCCGUGGUAUAGGCAAGAAGGCAGCUGGAAUC | – | – | 15.3 | 15.7 | –
